# Values joined by “and” are separate entries in the source; they are usually repeats but may differ in a detail not shown here. Identical values can stand only once. Like-named read-outs stand apart in the source and are kept apart here.
# Columns and labels:
# [1] = target: ZIKV NS5: full length ZIKV protein (Zika virus, UniProt A0A024B7W1); assay: In vitro polymerase assay; assay type: biochemical; conditions: read-out: IC50 ZIKV NS5, polymerase activity
# [2] = target: D2pol: polymerase domain of dengue 2 virus (Dengue virus type 2, UniProt P14340); assay: In vitro polymerase assay; assay type: biochemical; conditions: read-out: IC50 D2pol; polymerase activity
# [3] = target: D2 NS5: full length DENV protein (Dengue virus type 2, UniProt P14340); assay: In vitro polymerase assay; assay type: biochemical, dengue 2 virus; conditions: read-out: IC50 D2 NS5, polymerase activity
# DENV-2 [4] = conditions: read-out: IC50 DENV-2; cited from earlier work
# ZIKV [5] = conditions: read-out: IC50 ZIKV; cited from earlier work
# [6] = Cytotoxicity, CellTiter-Glo 2.0 luminescent cell viability assay; assay type: cell-based; conditions: human, Huh7 cells
# [7] = ABTS radical decolorization assay; assay type: physicochemical; conditions: 10 μM-1 mM, 10 min; Fig. 2
# In short: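 ABTS radical cation solution, diluted 1:100 in ethanol to an absorbance of 0.70 (±0.02) at 734 nm, serves as the control solution. Test compound or ascorbic acid reference, dissolved in DMSO at 10 μM, 50 μM, 0.1 mM, 0.2 mM, 0.5 mM or 1 mM, is added. A734 is read after exactly 10 min, and %scavenging = [(A0 − As)/A0] × 100, with the control run in each assay.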
# [8] = Stability towards oxidative stress; assay type: physicochemical; conditions: 40 mM H2O2 in ethanol, argon atmosphere; data not shown
# [9] = tested on: Dengue, Zika, West Nile and Influenza A viruses; assay: Antiviral activity, range over the tested viruses; assay type: cell-based; conditions: read-out: IC50 (range over viruses)
# [10] = tested on: DENV NS3 and NS5 proteins; assay type: cell-based, DENV-2; conditions: for expression of NS5 protein: 6i 50 μM (p ≤ 0.0001 at 16 h), Sofosbuvir 100 μM (from 12 h, p ≤ 0.01); for expression of NS3 protein: 6i 50 μM (p ≤ 0.05 at 12 h), Sofosbuvir 100 μM (from 12 h, p ≤ 0.05)
# DENV = assay: In vitro resistance selection in Huh7 cells, NS3/NS5 population sequencing; assay type: cell-based, Dengue virus serotype 2 (New Guinea C)
# ZIKV [11] = assay: as above; assay type: cell-based, Zika virus (H/PF/2013)
# PR8 H1N1 = assay: Time-of-addition, In Cell Western of hemagglutinin; assay type: cell-based, Influenza A virus
# [12] = tested on: influenza A virus strains PR8 H1N1, pandemic 2009H1N1, avian Ulster H7N1; assay type: cell-based
# SARS-CoV-2 = conditions: SARS-CoV-2, Calu-3; literature value in parenthesis; cited from earlier work
# DENV-2 [13] = assay: Plaque reduction assay; assay type: cell-based, Dengue virus serotype 2 (New Guinea C); conditions: Dengue virus, DENV2, read-out: DENV-2 IC50
# ZIKV NS5: full length ZIKV protein, sequence (A0A024B7W1 2521-3423 limits assumed): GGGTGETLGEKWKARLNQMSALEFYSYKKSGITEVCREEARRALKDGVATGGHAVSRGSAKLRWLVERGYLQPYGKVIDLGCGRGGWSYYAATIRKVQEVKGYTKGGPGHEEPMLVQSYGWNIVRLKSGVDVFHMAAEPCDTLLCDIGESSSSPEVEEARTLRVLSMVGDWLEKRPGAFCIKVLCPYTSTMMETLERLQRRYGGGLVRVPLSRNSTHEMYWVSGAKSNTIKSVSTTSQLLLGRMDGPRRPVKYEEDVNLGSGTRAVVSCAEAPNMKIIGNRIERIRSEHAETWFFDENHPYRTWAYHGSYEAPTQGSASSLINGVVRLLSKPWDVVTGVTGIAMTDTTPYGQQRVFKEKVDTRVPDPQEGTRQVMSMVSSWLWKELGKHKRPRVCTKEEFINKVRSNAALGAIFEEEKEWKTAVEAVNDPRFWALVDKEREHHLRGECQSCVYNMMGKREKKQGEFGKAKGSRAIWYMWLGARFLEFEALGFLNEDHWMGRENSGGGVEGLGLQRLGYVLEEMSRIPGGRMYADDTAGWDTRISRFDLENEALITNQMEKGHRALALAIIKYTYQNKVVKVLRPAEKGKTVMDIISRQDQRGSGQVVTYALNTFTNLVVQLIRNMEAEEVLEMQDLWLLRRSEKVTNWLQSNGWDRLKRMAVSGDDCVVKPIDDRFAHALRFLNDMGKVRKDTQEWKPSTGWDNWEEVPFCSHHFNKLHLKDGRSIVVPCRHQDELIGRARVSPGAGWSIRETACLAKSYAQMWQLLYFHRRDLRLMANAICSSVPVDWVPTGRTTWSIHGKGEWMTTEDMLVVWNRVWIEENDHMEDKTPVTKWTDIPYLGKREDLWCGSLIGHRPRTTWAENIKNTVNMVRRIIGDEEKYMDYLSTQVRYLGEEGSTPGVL
structure (smiles),measurement,setting,value
Nc1ncnc2c1ncn2[C@@H]1O[C@H](COP(=O)(O)OP(=O)(O)OP(=O)(O)O)C[C@H]1O [3'dATP],IC50,[1],1 ± 0.2 µM
same,IC50,[2],0.27 ± 0.03 µM
same,IC50,[3],0.32 ± 0.05 µM
Oc1cccc(Nc2nc(NCCOc3ccccc3)nc3[nH]cnc23)c1 [Compound 3],IC50,DENV-2 [4],10 µM
same,IC50,ZIKV [5],16.7 µM
"Fc1cccc(Nc2nc(NCCOc3ccccc3)nc3[nH]cnc23)c1 [Compound 6c, N6-(3-fluorophenyl)-N2-(2-phenoxyethyl)-9H-purine-2,6-diamine]",CC50,[6],> 200 µM
"CNc1nc(Nc2cccc(C(=O)OC)c2)c2nc[nH]c2n1 [Compound 6d, Methyl 3-((2-(methylamino)-9H-purin-6 yl)amino)benzoate]",CC50,[6],> 200 µM
"COC(=O)c1cccc(Nc2nc(NCCO)nc3[nH]cnc23)c1 [Compound 6e, Methyl 3-((2-((2-hydroxyethyl)amino)-9H-purin-6-yl)amino)benzoate]",CC50,[6],> 200 µM
"CNc1nc(Nc2cccc(C(F)(F)F)c2)c2nc[nH]c2n1 [Compound 6g, N2-methyl-N6-(3-(trifluoromethyl)phenyl)-9H-purine-2,6-diamine]",CC50,[6],> 200 µM
"FC(F)(F)c1cccc(Nc2nc(NCCOc3ccccc3)nc3[nH]cnc23)c1 [Compound 6i, N [2]-(2-phenoxyethyl)-N [6]-(3-(trifluoromethyl)phenyl)-9H-purine-2,6-diamine]",radical scavenging activity (% inhibition of the ABTS absorbance at 734 nm),[7],not observed
same,stability towards oxidative stress,[8],stable for days
same,IC50,[9],0.5 to 5.3 µM
same,expression of NS5 protein,[10],significantly reduced
same,expression of NS3 protein,[10],significantly reduced
same,MCC NS3/NS5 (Manders' colocalization coefficient),"[10]; 6i 50 μM, 16 h post infection, untreated control 0.726 ± 0.135",0.404 ± 0.106
same,MCC NS5/NS3 (Manders' colocalization coefficient),"[10]; 6i 50 μM, 16 h post infection, untreated control 0.752 ± 0.125",0.397 ± 0.101
same,dpi (days post infection to 80% CPE),DENV; 6i 15 μM,6 days
same,dpi (days post infection to 80% CPE),DENV; 6i 30 μM,7 days
same,dpi (days post infection to 80% CPE),DENV; 6i 60 μM,5 days
same,dpi (days post infection to 80% CPE),DENV; 6i 120 μM,5 days and 9 days
same,dpi (days post infection to 80% CPE),ZIKV [11]; 6i 15 μM,8 days
same,dpi (days post infection to 80% CPE),ZIKV [11]; 6i 30 μM,5 days
same,dpi (days post infection to 80% CPE),ZIKV [11]; 6i 60 μM,5 days
same,dpi (days post infection to 80% CPE),ZIKV [11]; 6i 120 μM,5 days
same,effect on HA expression,PR8 H1N1,not quite effective
same,inhibition of viral protein expression,[12],20–26% and 28–45%
same,CC50,[6],> 200 µM
"Oc1ccc(Nc2nc(NCCOc3ccccc3)nc3[nH]cnc23)cc1O [Compound 6j, 4-((2-((2-phenoxyethyl)amino)-9H-purin-6-yl)amino)benzene-1,2-diol]",CC50,[6],> 200 µM
"CNc1nc(Nc2cccc(C(=O)O)c2)c2nc[nH]c2n1 [Compound 6l, 3-((2-(methylamino)-9H-purin-6-yl)amino)benzoic acid]",CC50,[6],> 200 µM
"O=C(O)c1cccc(Nc2nc(NCCOc3ccccc3)nc3[nH]cnc23)c1 [Compound 6m, 3-((2-((2-phenoxyethyl)amino)-9H-purin-6-yl)amino)benzoic acid]",CC50,[6],> 200 µM
"Fc1cccc(NNc2nc(NCCOc3ccccc3)nc3[nH]cnc23)c1 [Compound 10a, 6-(2-(3-fluorophenyl) hydrazinyl)-N-(2-phenoxyethyl)-9H-purin-2-amine]",radical scavenging activity (% inhibition of the ABTS absorbance at 734 nm),[7],clear concentration-dependent radical scavenging activity
same,stability towards oxidative stress,[8],quickly converted into 11a
"Fc1cccc(/N=N/c2nc(NCCOc3ccccc3)nc3[nH]cnc23)c1 [Compound 11a, 6-((3-fluorophenyl)diazenyl)-N-(2-phenoxyethyl)-9H-purin-2-amine]",radical scavenging activity (% inhibition of the ABTS absorbance at 734 nm),[7],not observed
same,stability towards oxidative stress,[8],stable for days
CCC(CC)COC(=O)[C@H](C)N[P@](=O)(OC[C@H]1O[C@@](C#N)(c2ccc3c(N)ncnn23)[C@H](O)[C@@H]1O)Oc1ccccc1 [RMD],IC50,SARS-CoV-2,0.28 µM
"NC(=O)c1ncn([C@@H]2O[C@H](CO)[C@@H](O)[C@H]2O)n1 [Ribavirin, reference compound]",CC50,[6],> 200 µM
"CC(C)OC(=O)[C@H](C)N[P@](=O)(OC[C@H]1O[C@@H](n2ccc(=O)[nH]c2=O)[C@](C)(F)[C@@H]1O)Oc1ccccc1 [Sofosbuvir, reference compound]",expression of NS5 protein,[10],significantly reduced
same,expression of NS3 protein,[10],significantly reduced
same,CC50,[6],> 200 µM
same,IC50,DENV-2 [13],3.8 µM
